Reference: PMC8189251 (ACS chemical biology, 2021)

Experiments:
[1] = target: T1, SF3B (Homo sapiens, UniProt O75533+Q7RTV0); settings: cited from earlier work; for splicing products with inhibitor alone: 1 μM inhibitor alone in in vitro splicing reaction
[2] = target: T1, SF3B; format: biochemical; settings: for splicing efficiency, first incubation at 30°C compared to 4°C before excess iHB: 1 μM inhibitor, then 100 μM iHB
[3] = tested on: U2 snRNP; settings: bypassed by an ATP-dependent rearrangement; cited from earlier work
[4] = tested on: U2 snRNA; assay: RNase H cleavage analysis of U2 snRNA accessibility in nuclear extract; format: biochemical, human; settings: 1 μM, 10 minutes at 30°C
How it was run: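 HeLa nuclear extract (40%), ATP-depleted 10 min at 30°C, in 60 mM potassium glutamate, 2 mM Mg acetate, 0.1 mg/mL tRNA, ±2 mM ATP, with test compound or DMSO, 10 min, 30°C. Oligos against U2 nt 24–38 or 32–46 (5 μM) were added for 15 min for endogenous RNase H cleavage, then DNase-removed. Read-out: primer extension (³²P primer, U2 97–117; MMLV RT, 53°C, 30 min), denaturing gel, phosphorimaging.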

## CO[C@H]([C@@H](C)[C@H]1O[C@]1(C)C[C@H](C)/C=C/C=C(\C)[C@H]1O[C@@H](CC(=O)O)CC[C@@H]1C)[C@@H](C)O [compound 1, herboxidiene]
[1]
  splicing products with inhibitor alone: not detected
[1]; read-out: IC50 value for in vitro splicing, HeLa nuclear extract
  IC50: 300 nM
[2]
  splicing efficiency, first incubation at 30°C compared to 4°C before excess iHB: lower

## CC[C@H](O)[C@@H](C)[C@H]1O[C@@H]1C[C@@](C)(O)/C=C/C=C(\C)[C@H]1OC(=O)C[C@H](O)CC[C@@](C)(O)[C@@H](OC(=O)N2CCN(C3CCCCCC3)CC2)/C=C/[C@@H]1C [E7107]
[3]
  effect on U2 snRNPs ability to engage an oligo containing the branch sequence: inhibits

## CO[C@]1(C)C[C@@]2(CO2)[C@H](O)[C@@H](/C=C/C(C)=C/C[C@@H]2O[C@H](C)[C@H](NC(=O)/C=C\[C@H](C)OC(C)=O)C[C@@H]2C)O1 [SSA, spliceostatin A]
[1]
  splicing products with inhibitor alone: not detected
[4]
  effect on ATP-dependent changes in U2 snRNA cleavage: does not interfere
[2]; 1 μM inhibitor 10 min, then 100 μM iHB 10 min
  splicing efficiency, inhibitor incubated before excess iHB competitor: greatly reduced
[2]; 1 μM inhibitor 10 min, then DMSO 10 min, 4°C
  splicing products, inhibitor followed by DMSO: no splicing products
[2]
  splicing efficiency, first incubation at 30°C compared to 4°C before excess iHB: lower
[2]; inferred from order of addition, not direct binding
  off-rate: very slow
